Source: ChEMBL document CHEMBL1135768, “Design, synthesis, and SAR of tachykinin antagonists: modulation of balance in NK(1)/NK(2) receptor antagonist activity” (J Med Chem, 2002)

Legend:
[1] = biological target: T1, Substance-K receptor (Oryctolagus cuniculus) (UniProt P79218); experiment: Tested for the binding affinity towards tachykinin receptor 2 (NK2) in rabbit pulmonary artery tissue
T1 sequence (whole entry): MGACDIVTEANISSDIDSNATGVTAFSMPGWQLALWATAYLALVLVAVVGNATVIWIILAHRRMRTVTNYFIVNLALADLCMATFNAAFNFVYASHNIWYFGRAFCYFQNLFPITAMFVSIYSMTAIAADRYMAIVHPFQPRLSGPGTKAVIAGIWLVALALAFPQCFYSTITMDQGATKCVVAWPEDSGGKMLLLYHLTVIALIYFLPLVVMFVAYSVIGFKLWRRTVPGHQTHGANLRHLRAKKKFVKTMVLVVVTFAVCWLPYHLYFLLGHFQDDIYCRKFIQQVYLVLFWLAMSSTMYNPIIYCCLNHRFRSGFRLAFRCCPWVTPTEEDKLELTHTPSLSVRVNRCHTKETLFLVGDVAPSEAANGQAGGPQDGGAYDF

[2] = Bioavailability in rat (dose 1-10 uM/kg i.v.); assay type: ADME, organism-based; details: in vivo, iv
Outline: (§1)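 Compound given to rat (n = 3) or dog (n = 1) by iv bolus at 1–10 μmol/kg, or orally at 10–100 μmol/kg, as a solution in 75% poly(ethylene glycol) 400 in normal saline.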

[3] = biological target: Substance-P receptor (Homo sapiens, UniProt P25103); experiment: Inhibition of binding of [3H]SP to Tachykinin receptor 1 of human tachykinin receptor expressed in mouse erythroleukemia cells; assay type: cell-based
[4] = biological target: T2, Neuromedin-K receptor (Homo sapiens, UniProt P29371); experiment: Inhibition of binding of [125I]MPNI to human Tachykinin receptor 3 (NK3) expressed in mouse erythroleukemia cells; assay type: cell-based
T2 sequence (P29371 whole entry): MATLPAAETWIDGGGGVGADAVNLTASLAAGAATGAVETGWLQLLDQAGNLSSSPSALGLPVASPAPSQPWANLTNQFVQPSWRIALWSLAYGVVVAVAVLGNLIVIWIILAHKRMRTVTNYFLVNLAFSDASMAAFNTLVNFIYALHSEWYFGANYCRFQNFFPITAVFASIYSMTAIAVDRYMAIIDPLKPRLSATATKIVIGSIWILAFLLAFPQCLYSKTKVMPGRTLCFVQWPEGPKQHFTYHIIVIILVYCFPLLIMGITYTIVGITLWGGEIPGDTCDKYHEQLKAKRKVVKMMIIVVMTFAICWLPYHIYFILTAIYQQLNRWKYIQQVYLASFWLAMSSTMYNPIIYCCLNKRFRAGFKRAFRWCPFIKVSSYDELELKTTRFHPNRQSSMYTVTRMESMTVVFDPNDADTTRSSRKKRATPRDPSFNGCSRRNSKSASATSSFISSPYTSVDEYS

[5] = biological target: Substance-P receptor (Cavia porcellus) (UniProt P30547); experiment: In vivo potency as dose ratio (ED50 ratio for Tachykinin receptor 1 in presence and absence of antagonist) in guinea pig PMM after oral administration at a dose 30 uM/Kg
[6] = biological target: T3, Substance-K receptor (Homo sapiens, UniProt P21452); experiment: Inhibition of binding of [3H]NKA to human Tachykinin receptor 2 (NK2) expressed in mouse erythroleukemia cells; assay type: cell-based
T3 sequence (P21452 whole entry): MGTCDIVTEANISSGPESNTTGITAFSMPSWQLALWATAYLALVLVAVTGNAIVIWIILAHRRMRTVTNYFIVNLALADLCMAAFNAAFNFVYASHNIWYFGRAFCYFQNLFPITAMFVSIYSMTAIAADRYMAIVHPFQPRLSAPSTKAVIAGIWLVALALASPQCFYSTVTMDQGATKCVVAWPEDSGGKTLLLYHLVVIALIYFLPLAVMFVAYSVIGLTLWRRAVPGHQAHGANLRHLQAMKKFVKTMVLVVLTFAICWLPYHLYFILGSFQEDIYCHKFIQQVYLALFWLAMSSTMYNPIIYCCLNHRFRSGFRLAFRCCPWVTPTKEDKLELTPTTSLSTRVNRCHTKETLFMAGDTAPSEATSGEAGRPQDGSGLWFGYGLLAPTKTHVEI

[7] = biological target: T4, Substance-K receptor (Cavia porcellus) (UniProt Q64077); experiment: In vivo potency as dose ratio (ED50 ratio for Tachykinin receptor 2 (NK2) in presence and absence of antagonist) in guinea pig PMM after intravenous administration at a dose 10 uM/Kg
T4 sequence (whole entry): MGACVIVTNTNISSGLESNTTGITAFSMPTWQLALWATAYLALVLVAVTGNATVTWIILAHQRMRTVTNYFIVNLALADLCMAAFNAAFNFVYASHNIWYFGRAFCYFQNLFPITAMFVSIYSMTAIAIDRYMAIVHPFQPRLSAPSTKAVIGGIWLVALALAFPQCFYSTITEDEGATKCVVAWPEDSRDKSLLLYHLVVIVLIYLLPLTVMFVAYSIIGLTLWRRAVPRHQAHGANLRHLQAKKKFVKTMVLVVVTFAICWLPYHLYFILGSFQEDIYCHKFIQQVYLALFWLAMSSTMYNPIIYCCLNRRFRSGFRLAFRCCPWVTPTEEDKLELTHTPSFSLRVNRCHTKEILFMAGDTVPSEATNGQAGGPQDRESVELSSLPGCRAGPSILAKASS

[8] = biological target: Substance-P receptor (Cavia porcellus) (UniProt P30547); experiment: In vivo binding affinity towards Tachykinin receptor 1 after oral administration in presence of agonist ASMSP in guinea pig pulmonary tissue in lung plasma extravation assay; assay type: organism-based
Outline: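 Guinea pig lung plasma extravasation model. Antagonist dosed orally; NK1-selective agonist ASMSP challenge 2 h postdose. Single ED50 calculated from dose response in three to six animals per dose over 4–5 dose levels, doses staggered across several days.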

[9] = Bioavailability in dog (dose 1-10 uM/kg i.v.); assay type: ADME, organism-based, Canis lupus familiaris; details: in vivo, iv; outline: as §1
[10] = biological target: T4, Substance-K receptor (Cavia porcellus); experiment: In vivo potency as dose ratio (ED50 ratio for Tachykinin receptor 2 (NK2) in presence and absence of antagonist) in guinea pig PMM after oral administration at a dose 30 uM/Kg
[11] = test system: Substance-P receptor (Oryctolagus cuniculus); experiment: Tested for the binding affinity towards tachykinin receptor 1 (NK1) in rabbit pulmonary artery tissue
[12] = biological target: Substance-P receptor (Cavia porcellus) (UniProt P30547); experiment: In vivo potency as dose ratio (ED50 ratio for Tachykinin receptor 1 in presence and absence of antagonist) in guinea pig PMM after intravenous administration at a dose 10 uM/Kg

Sequence of Substance-P receptor (Cavia porcellus) (P30547 whole entry): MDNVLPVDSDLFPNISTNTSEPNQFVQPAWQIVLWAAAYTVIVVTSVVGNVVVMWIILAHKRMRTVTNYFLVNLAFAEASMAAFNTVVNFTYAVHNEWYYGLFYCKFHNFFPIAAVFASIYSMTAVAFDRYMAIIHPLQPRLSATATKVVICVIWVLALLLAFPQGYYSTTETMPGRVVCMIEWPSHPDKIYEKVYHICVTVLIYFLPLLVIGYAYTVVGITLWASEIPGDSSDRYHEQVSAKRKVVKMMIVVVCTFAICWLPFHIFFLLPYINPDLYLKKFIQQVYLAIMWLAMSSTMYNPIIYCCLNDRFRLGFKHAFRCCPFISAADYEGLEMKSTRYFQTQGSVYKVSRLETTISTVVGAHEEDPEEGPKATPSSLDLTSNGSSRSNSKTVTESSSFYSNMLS
Sequence of Substance-P receptor (P25103 whole entry): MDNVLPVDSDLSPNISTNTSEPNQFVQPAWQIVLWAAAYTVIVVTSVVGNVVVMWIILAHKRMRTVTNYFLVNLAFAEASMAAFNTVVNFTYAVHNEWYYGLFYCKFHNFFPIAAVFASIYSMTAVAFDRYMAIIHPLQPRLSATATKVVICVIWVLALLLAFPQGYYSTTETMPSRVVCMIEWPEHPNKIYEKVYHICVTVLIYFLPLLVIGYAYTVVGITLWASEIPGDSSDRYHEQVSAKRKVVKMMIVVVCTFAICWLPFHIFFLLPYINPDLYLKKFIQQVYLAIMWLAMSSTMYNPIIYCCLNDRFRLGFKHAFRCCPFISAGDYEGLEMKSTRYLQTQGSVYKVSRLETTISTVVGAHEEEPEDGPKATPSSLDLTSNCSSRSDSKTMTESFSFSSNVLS

CN(C[C@@H](CCN1CCC(c2ccccc2[S+](C)[O-])CC1)c1ccc(Cl)c(Cl)c1)C(=O)c1cc(C#N)cc2ccccc12 (mixture of isomers)
pKB [1]: 8.48

COc1c(C#N)cc2ccccc2c1C(=O)N(C)C[C@@H](CCN1CCC(c2ccccc2[S@+](C)[O-])CC1)c1ccc(Cl)c(Cl)c1
bioavailability [2]: 12% | Ki [3]: 0.17 nM | Ki [4]: 220 nM | dose ratio [5]: 610 | Ki [6]: 67 nM | dose ratio [7]: 14 | ED50 [8]: 0.07 µmol/kg | bioavailability [9]: 51% | dose ratio [10]: 2

CCN1C(=O)c2ccccc2[C@H]1[C@@H](CCN1CCC(c2ccccc2[S@+](C)[O-])CC1)c1ccc(Cl)c(Cl)c1
Ki [4]: 9190 nM | Ki [6]: 0.92 nM

CN(C[C@@H](CCN1CCC(c2ccc(Br)cc2[S@+](C)[O-])CC1)c1ccc(Cl)c(Cl)c1)C(=O)c1cc(C#N)cc2ccccc12
pKB [11]: 8 | dose ratio [12]: 11 | pKB [1]: 8.12 | dose ratio [7]: 30

COc1ccc2c(C(=O)N(C)C[C@@H](CCN3CCC(c4ccccc4[S@+](C)[O-])CC3)c3ccc(Cl)c(Cl)c3)cc(C#N)cc2c1
pKB [11]: 7 | pKB [1]: 7.97

CN(C[C@@H](CCN1CCC(c2ccc(C(=O)O)cc2[S+](C)[O-])CC1)c1ccc(Cl)c(Cl)c1)C(=O)c1cc(C#N)cc2ccccc12 (mixture of isomers)
pKB [11]: 7.87 | pKB [1]: 6.38

CN(C[C@@H](CCN1CCC(c2ccccc2[S@+](C)[O-])CC1)c1ccc(Cl)c(Cl)c1)C(=O)c1cc(C#N)cc2cc(C#N)ccc12
pKB [11]: 7.77 | pKB [1]: 6.42

CN(C[C@@H](CCN1CCC(c2ccccc2[S@+](C)[O-])CC1)c1ccc(Cl)c(Cl)c1)C(=O)c1cc(C#N)c(Br)c2ccccc12
pKB [11]: 7.78 | pKB [1]: 6.99

CN(C[C@@H](CCN1CCC(c2ccc([S+](C)[O-])cc2[S+](C)[O-])CC1)c1ccc(Cl)c(Cl)c1)C(=O)c1cc(C#N)cc2ccccc12 (mixture of isomers)
pKB [11]: 7.33 | pKB [1]: 8.27

CN(C[C@@H](CCN1CCC(c2ccccc2[S@+](C)[O-])CC1)c1ccc(Cl)c(Cl)c1)C(=O)c1cc(C#N)cc2cc(O)ccc12
pKB [11]: 8.02 | pKB [1]: 7.31

CNC(=O)C1(N2CCOCC2=O)CCN(CC[C@H](CN(C)C(=O)c2cc(C#N)cc3ccccc23)c2ccc(Cl)c(Cl)c2)CC1
pKB [11]: 7.51 | pKB [1]: 7.81

COc1c(C#N)cc2ccccc2c1C(=O)N(C)C[C@@H](CCN1CCC(C(=O)N(C)C)(N2CCCCC2=O)CC1)c1ccc(Cl)c(Cl)c1
pKB [11]: 7.88 | pKB [1]: 7.7

CN(C[C@@H](CCN1CCC(c2cc(F)ccc2[S+](C)[O-])CC1)c1ccc(Cl)c(Cl)c1)C(=O)c1cc(C#N)cc2ccccc12 (mixture of isomers)
pKB [11]: 8.26 | pKB [1]: 8.34

CNC(=O)C1(N2CCCNC2=O)CCN(CC[C@H](CN(C)C(=O)c2cc(C#N)cc3ccccc23)c2ccc(Cl)c(Cl)c2)CC1
pKB [11]: 7.6 | pKB [1]: 8.22

CN(C)C(=O)C1(N2CCCCC2=O)CCN(CC[C@H](CN(C)C(=O)c2cc(C#N)cc3ccccc23)c2ccc(Cl)c(Cl)c2)CC1
pKB [11]: 7.36 | pKB [1]: 8.52

CN(C[C@@H](CCN1CCC(c2ccc(O)cc2[S+](C)[O-])CC1)c1ccc(Cl)c(Cl)c1)C(=O)c1cc(C#N)cc2ccccc12 (mixture of isomers)
pKB [11]: 8.93 | pKB [1]: 8.34

Cc1c(C#N)cc(C(=O)N(C)C[C@@H](CCN2CCC(c3ccccc3[S@+](C)[O-])CC2)c2ccc(Cl)c(Cl)c2)c2ccccc12
pKB [11]: 8.53 | pKB [1]: 7.8

CNC(=O)C1(N2CCCCC2=O)CCN(CC[C@H](CN(C)C(=O)c2cc(C#N)cc3ccccc23)c2ccc(Cl)c(Cl)c2)CC1
pKB [11]: 7.33 | pKB [1]: 8.44

COc1c(C#N)cc2ccccc2c1C(=O)N(C)C[C@@H](CCN1CCC(N2CCCNC2=O)CC1)c1ccc(Cl)c(Cl)c1
pKB [11]: 8.45 | pKB [1]: 7.92

COC(=O)c1ccc(C2CCN(CC[C@H](CN(C)C(=O)c3cc(C#N)cc4ccccc34)c3ccc(Cl)c(Cl)c3)CC2)c([S+](C)[O-])c1 (mixture of isomers)
pKB [11]: 7.92 | pKB [1]: 6.84

CN(C[C@@H](CCN1CCC(c2cc(Br)ccc2[S+](C)[O-])CC1)c1ccc(Cl)c(Cl)c1)C(=O)c1cc(C#N)cc2ccccc12 (mixture of isomers)
pKB [11]: 8.46 | pKB [1]: 8.55

COC(=O)c1ccc(C2CCN(CC[C@H](CN(C)C(=O)c3c(OC)c(C#N)cc4ccccc34)c3ccc(Cl)c(Cl)c3)CC2)c([S+](C)[O-])c1 (some centres not stated)
pKB [11]: 8.85 | pKB [1]: < 7

CN(C[C@@H](CCN1CCC(c2c(F)cccc2[S+](C)[O-])CC1)c1ccc(Cl)c(Cl)c1)C(=O)c1cc(C#N)cc2ccccc12 (some centres not stated)
pKB [11]: 7.25 | pKB [1]: 6.83

CN(C[C@@H](CCN1CCC(N2CCCNC2=O)CC1)c1ccc(Cl)c(Cl)c1)C(=O)c1cc(C#N)cc2ccccc12
pKB [11]: 8.18 | pKB [1]: 7.86

CN(C[C@@H](CCN1CCC(c2ccc(C(N)=O)cc2[S+](C)[O-])CC1)c1ccc(Cl)c(Cl)c1)C(=O)c1cc(C#N)cc2ccccc12 (mixture of isomers)
pKB [11]: 8.53 | pKB [1]: 6.92

CNC(=O)C1(N2CCOCC2=O)CCN(CC[C@H](CN(C)C(=O)c2c(OC)c(C#N)cc3ccccc23)c2ccc(Cl)c(Cl)c2)CC1
pKB [11]: 8.55 | pKB [1]: 7.79

CNC(=O)C1(N2CCCNC2=O)CCN(CC[C@H](CN(C)C(=O)c2c(OC)c(C#N)cc3ccccc23)c2ccc(Cl)c(Cl)c2)CC1
pKB [11]: 8.14 | pKB [1]: 8.11

CN(C[C@@H](CCN1CCC(c2ccccc2[S@+](C)[O-])CC1)c1ccc(Cl)c(Cl)c1)C(=O)c1cc(C#N)c(F)c2ccccc12
pKB [11]: 6.75 | pKB [1]: 6.2

CN(C[C@@H](CCN1CCC(c2ccc(F)cc2[S@+](C)[O-])CC1)c1ccc(Cl)c(Cl)c1)C(=O)c1cc(C#N)cc2ccccc12
pKB [11]: 8.01 | dose ratio [5]: 4 | dose ratio [12]: 126 | pKB [1]: 8.38 | dose ratio [7]: 153 | dose ratio [10]: 5

CN(C[C@@H](CCN1CCC(c2ccccc2[S@+](C)[O-])CC1)c1ccc(Cl)c(Cl)c1)C(=O)c1cc(C#N)c(C#N)c2ccccc12
pKB [11]: 7.76 | pKB [1]: 7.65
